# Test results: ChEMBL document CHEMBL4837218, “Synthesis and in vitro antitumour activity of 4(R)-methyl-3-O-phosphonomethyl-α-l-threose nucleosides” (Eur J Med Chem, 2021)
# pIC50: −log10 of the molar value. The source made the active and inactive calls. No cut-off for these calls is given here.
# Columns and labels:
# MCF7 [1] = assay: Inhibition of colony formation in human MCF7 cells incubated for 24 hrs followed by medium removal and measured after 7 days by crystal violet staining based assay; type: functional, cell-based; conditions: dose 1-4 µM
# How it was run: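 Cells seeded at 1 × 10³ per well in six-well plates and left overnight. Compound (DMSO solution) given in fresh medium for 24 h, then medium removed and plates grown another 7 days. Colonies washed with PBS, fixed in 4% paraformaldehyde 30 min, stained with 0.1% crystal violet 30 min, photographed and counted.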
# MDA-MB-231 [2] = assay: Induction of G2/M phase cell cycle arrest in human MDA-MB-231 cells assessed as increase in Cdc25c protein expression at 3 to 9 uM measured after 48 hrs by western blot analysis; type: functional, cell-based; conditions: dose 3-9 µM
# MCF7 [3] = assay: Induction of mitochondrial membrane potential loss in human MCF7 cells assessed as red fluorescence intensity at 1 uM measured after 48 hrs by JC1 staining-based flow cytometry analysis (reference value: 91.9%); type: functional
# MCF7 [4] = assay: Induction of apoptosis in human MCF7 cells assessed as late apoptotic cells at 2 uM measured after 48 hrs by Annexin V-FITC/propidium iodide staining based flow cytometric analysis (reference value: 0.6 %); type: functional
# MDA-MB-231 [5] = assay: Induction of apoptosis in human MDA-MB-231 cells assessed as early apoptotic cells at 9 uM measured after 48 hrs by Annexin V-FITC/propidium iodide staining based flow cytometric analysis (reference value: 1%); type: functional
# MDA-MB-231 [6] = assay: Potency index, ratio of 5-FU IC50 to test compound IC50 for anticancer activity against human MDA-MB-231 cells measured after 72 hrs by MTT assay; type: functional
# How it was run: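 MTT assay: 3000 exponentially growing cells per well, 12 h at 37 °C. Medium replaced with compound at a range of concentrations for 72 h. MTT (5 mg/mL stock) added for 4 h, formazan dissolved in DMSO. Absorbance read at 570 nm (reference 630 nm); percent inhibition gives IC50. Index is 5-FU IC50 divided by test-compound IC50.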
# MDA-MB-231 [7] = assay: Induction of mitochondrial membrane potential loss in human MDA-MB-231 cells assessed as red fluorescence intensity at 3 uM measured after 48 hrs by JC1 staining-based flow cytometry analysis (reference value: 99.2 %); type: functional
# MCF7 [8] = assay: Cell cycle arrest in human MCF7 cells assessed as accumulation at G2/M phase at 4 uM measured after 48 hrs by propidium iodide staining based flow cytometry (reference value: 0.01 %); type: functional
# MDA-MB-231 [9] = assay: Antiproliferative activity against human MDA-MB-231 cells assessed as growth inhibition measured after 72 hrs by MTT assay; type: functional, cell-based; conditions: MDA-MB-231, 72 h
# How it was run: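 Cells seeded at 3000 exponentially growing cells/well and incubated 12 h at 37 °C. Medium then replaced with fresh medium containing graded compound concentrations for 72 h; 5-FU positive control. MTT (5 mg/mL solution) added for 4 h, formazan dissolved in DMSO, absorbance read at 570 nm (reference 630 nm). Relative percentage inhibition of viable cells calculated; IC50 reported as mean ± standard deviation.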
# MCF7 [10] = assay: Induction of DNA damage in human MCF7 cells assessed as increase in Chk2 phosphorylation at Thr68 residue at 1 to 4 uM measured after 48 hrs by western blot analysis; type: functional, cell-based; conditions: dose 1-4 µM
# How it was run: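 Cells exposed to graded concentrations for 48 h, then proteins extracted. Run on SDS-PAGE (5–15% gels) and transferred to nitrocellulose. Blocked 2 h in 5% nonfat milk in PBS/0.1% Tween 20, primary antibody overnight at 4 °C, biotin-conjugated secondary 1 h. Visualized on X-ray film with densitometric quantitation; three independent experiments.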
# MCF7 [11] = assay: Induction of apoptosis in human MCF7 cells assessed as increase in Noxa protein expression at 1 to 4 uM measured after 48 hrs by western blot analysis; type: functional, cell-based; conditions: dose 1-4 µM
# How it was run: (§1)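 MCF-7 and MDA-MB-231 breast cancer cells treated 48 h with a concentration series, then lysed for protein. SDS-PAGE on 5–15% gels, transfer to nitrocellulose. Blocked 2 h in 5% nonfat milk/PBS-0.1% Tween 20, primary antibodies overnight at 4 °C, biotin-conjugated secondary 1 h. X-ray film detection with densitometric quantification.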
# MDA-MB-231 [12] = assay: Induction of apoptosis in human MDA-MB-231 cells assessed as late apoptotic cells at 9 uM measured after 48 hrs in presence of cdc25c inhibitor, NSC663284 by AnnexinV-FITC/PI staining based flow cytometry (reference value: 8.3%); type: functional
# MDA-MB-231 [13] = assay: Induction of apoptosis in human MDA-MB-231 cells assessed as increase in Bax to Bcl2 ratio at 3 to 9 uM measured after 48 hrs by western blot analysis; type: functional, cell-based; conditions: dose 3-9 µM; how it was run: as §1
# MDA-MB-231 [14] = assay: Induction of apoptosis in human MDA-MB-231 cells assessed as increase in cleaved caspase 9 protein expression at 9 uM measured after 48 hrs in presence of cdc25c inhibitor, NSC663284 by western blot analysis; type: functional, cell-based
# How it was run: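 Four arms per cell line: untreated, test compound, 0.3 µM NSC663284 alone, and combination. Proteins harvested after 48 h and resolved by SDS-PAGE on 5–15% gels, transferred to nitrocellulose. Blocked 2 h in milk/PBS-Tween, primary antibodies overnight at 4 °C, biotin-conjugated secondary. Read on X-ray film with densitometry.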
# MDA-MB-231 [15] = assay: Induction of G2/M phase cell cycle arrest in human MDA-MB-231 cells assessed as upregulation of cdc25c protein expression at 9 uM measured after 48 hrs in presence of cdc25c inhibitor, NSC663284 by western blot analysis; type: functional, cell-based
# MCF7 [16] = assay: Induction of apoptosis in human MCF7 cells assessed as increase in cleaved PARP protein expression at 1 to 4 uM measured after 48 hrs by western blot analysis; type: functional, cell-based; conditions: dose 1-4 µM; how it was run: as §1
# MCF7 [17] = assay: Induction of apoptosis in human MCF7 cells assessed as late apoptotic cells at 4 uM measured after 48 hrs in presence of cdc25c inhibitor, NSC663284 by AnnexinV-FITC/PI staining based flow cytometry (reference value: 4.9%); type: functional
# MCF7 [18] = assay: Cell cycle arrest in human MCF7 cells assessed as accumulation at S phase at 2 uM measured after 48 hrs by propidium iodide staining based flow cytometry (reference value: 25.34 %); type: functional
# MDA-MB-231 [19] = assay: Induction of apoptosis in human MDA-MB-231 cells assessed as early apoptotic cells at 9 uM measured after 48 hrs in presence of cdc25c inhibitor, NSC663284 by AnnexinV-FITC/PI staining based flow cytometry (reference value: 7.4%); type: functional
# MDA-MB-231 [20] = assay: Antiproliferative activity against human MDA-MB-231 cells assessed as reduction in cell viability at 0.03 to 16 uM measured after 24 to 72 hrs by MTT assay; type: functional, cell-based; conditions: dose 0.03-16 µM, time 24-72 hrs
# How it was run: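 MTT viability time course on the breast cancer cells with increasing compound concentrations for 24, 48 and 72 h. Cells seeded at 3000/well and allowed 12 h before treatment. MTT (5 mg/mL solution) applied for 4 h, crystals dissolved in DMSO, absorbance read at 570/630 nm. Viability expressed relative to untreated cells.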
# MDA-MB-231 [21] = assay: Induction of apoptosis in human MDA-MB-231 cells assessed as increase in Bad protein expression at 3 to 9 uM measured after 48 hrs by western blot analysis; type: functional, cell-based; conditions: dose 3-9 µM; how it was run: as §1
# MDA-MB-231 [22] = assay: Induction of apoptosis in human MDA-MB-231 cells assessed as late apoptotic cells at 6 uM measured after 48 hrs by Annexin V-FITC/propidium iodide staining based flow cytometric analysis (reference value: 0.3%); type: functional
structure (smiles),measurement,setting,value
C[C@H]1O[C@@H](n2cnc3c(N)nc(F)nc32)[C@H](O)[C@H]1OCP(=O)([O-])[O-].[Na+].[Na+],inhibition,MCF7 [1],Dose-Dependent Effect
same,Activity,MDA-MB-231 [2],Active
same,Activity,MCF7 [3],90.9%
same,Activity,MCF7 [4],6.5%
same,Activity,MDA-MB-231 [5],24.8%
same,Ratio IC50,MDA-MB-231 [6],47
same,Activity,MDA-MB-231 [7],98.6%
same,Activity,MCF7 [8],26.15%
same,pIC50,MDA-MB-231 [9],6.41
same,Activity,MCF7 [10],Active
same,Activity,MCF7 [11],Active
same,Activity,MDA-MB-231 [12],3.2%
same,Activity,MDA-MB-231 [13],Active
same,Activity,MDA-MB-231 [14],inactive
same,Activity,MDA-MB-231 [15],inactive
same,Activity,MCF7 [16],Active
same,Activity,MCF7 [17],5.2%
same,Activity,MCF7 [18],38.69%
same,Activity,MDA-MB-231 [19],5.1%
same,Activity,MDA-MB-231 [20],Active
same,Activity,MDA-MB-231 [21],Active
same,Activity,MDA-MB-231 [22],18.8%
